Data taken from PMC8159369 (Chemical Science, 2020).

Target: HRP-labeled WGA
Experiment: Enzyme-linked lectin assay
Parameters: species or system Triticum vulgaris
Details: inhibition of binding of HRP-labeled WGA to covalently immobilized GlcNAc
How it was run: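 ELLA in which the test compound competes with a surface-coated reference ligand for lectin binding. Dose–response curves were recorded over a concentration series. IC50 is the concentration giving 50% inhibition of lectin binding.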

- IC50: 15 mM
Compound: CC(=O)N[C@@H]1[C@@H](O)[C@H](O)[C@@H](CO)O[C@H]1O [GlcNAc, N-acetylglucosamine]
